From paper PMC5851871 (Bioorganic & medicinal chemistry letters, 2018)

What was measured:
thrombin [1] = target: T1, thrombin (Homo sapiens, UniProt P00734); test: Michaelis-Menten kinetics of Spectrozyme TH hydrolysis; type: biochemical; settings: Michaelis-Menten kinetic studies
In short: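 Thrombin hydrolysis of Spectrozyme TH, a chromogenic substrate, was read spectrophotometrically at pH 7.4 and 25 °C. The substrate was varied at several test compound levels up to 40 μM. VMAX and KM were taken from Michaelis-Menten analysis to assign the inhibition mechanism.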

[2] = target: thrombin cleavage of human fibrinogen (Homo sapiens, UniProt P00734); test: PAGE densitometry of thrombin cleavage of fibrinogen; type: biochemical; settings: for Maximal inhibition of fibrinogen cleavage (ΔY against fibrinogen): saturating inhibitor, 4.7 μM fibrinogen, 6 nM thrombin, pH 7.4, 25 °C
In short: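 Thrombin (6 nM) cleaved human fibrinogen (4.7 μM) with test compound at 0 to 150 μM. Fibrinogen cleavage was monitored by polyacrylamide gel electrophoresis.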

[3] = test system: recombinant thrombin mutants (exosite 2 Ala replacements); test: Inhibition of recombinant exosite 2 alanine mutant versus wild-type thrombins; type: biochemical; settings: 11 single Ala mutants of exosite 2, Spectrozyme TH, pH 7.4, 25 °C
thrombin [4] = target: T1, thrombin; test: Thrombin inhibition, chromogenic substrate hydrolysis assay; type: biochemical; settings: 20 mM Tris-HCl pH 7.4, 25 mM CaCl2, 100 mM NaCl, 0.1% PEG 8000, 25 °C, ± 1 S.E.
thrombin [5] = target: T1, thrombin; settings: inhibition of human thrombin by peptides; cited from earlier work

CCOC(=O)c1c(C)oc2cc(OCCc3ccccc3)c(OCc3oc4cc(OC)c(OS(=O)(=O)[O-])cc4c3C(=O)OCC)cc12.[Na+] [2c]
Mechanism of inhibition (thrombin [1]): noncompetitive inhibitor | Maximal inhibition of fibrinogen cleavage (ΔY against fibrinogen) [2]: about 70±8% | Fibrinogen cleavage continuing at saturating inhibitor ([2]; saturating levels of inhibitor): approximately 30% | IC50 of mutant versus wild-type thrombin [3]: virtually no difference in IC50 between wild-type and mutant thrombin except for Arg233Ala and Lys235Ala proteins

CCOC(=O)c1c(C)oc2cc(OCC3CCCCC3)c(OCc3oc4cc(OCC5CCCCC5)c(OS(=O)(=O)[O-])cc4c3C(=O)OCC)cc12.[Na+] [2h]
ΔY (efficacy of inhibition) (thrombin [4]): ~ 90%

CCOC(=O)c1c(C)oc2cc(OCc3ccccc3)c(OCc3oc4cc(OCC5CCCCC5)c(OS(=O)(=O)[O-])cc4c3C(=O)OCC)cc12.[Na+] [2i]
Mechanism of inhibition (thrombin [1]): mixed inhibition | Maximal inhibition of fibrinogen cleavage (ΔY against fibrinogen) [2]: greater than 90% | IC50 of mutant versus wild-type thrombin [3]: potency changed significantly for several mutants including Arg165Ala, Lys169Ala, Arg175Ala, Arg233Ala and Lys236Ala

Fibrinogen peptide (410 – 427): allosteric peptide inhibitor of thrombin, literature value from ref 18
IC50 (thrombin [5]): 130 µM
